Experimental findings from ChEMBL document CHEMBL4145654, “Structure-Based Discovery of CF53 as a Potent and Orally Bioavailable Bromodomain and Extra-Terminal (BET) Bromodomain Inhibitor” (J Med Chem, 2018) are described below.

In data set [1] the target is Bromodomain-containing protein 4 (Homo sapiens, UniProt O60885). In words: Inhibition of FAM-labeled ZBA248 binding to recombinant human BRD4 bromodomain 1 (44 to 168 residues) expressed in Rosetta2 Escherichia coli DE3 cells after 30 mins by fluorescence polarization assay. The method, boiled down: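 Recombinant human BRD4 BD1 (residues 44−168) in a fluorescence polarization competitive binding assay, run as described in earlier work.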
(Polarisation of emitted light reports the rotation of a fluorescent probe.)

In data set [2] the test system is MDA-MB-231. In words: Growth inhibition of human MDA-MB-231 cells after 4 days by WST-8 assay. As to conditions: MDA-MB-231, 96 h. In kind it is functional, cell-based. The gist of the method: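 Cells used within 3 months of thaw. Breast cancer cells seeded at 3000 cells/well, then serially diluted compound added, cultured 4 days. Growth read by WST-8 (10% v/v final, 1−3 h, 450 nm). Readings normalized to DMSO-treated cells. IC50 by nonlinear regression.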
For orientation: Formazan colour is commonly taken as a measure of viable cells.

Data set [3] deals with MOLM-13. The data set can be described thus: Growth inhibition of human MOLM13 cells after 4 days by WST-8 assay. In kind it is functional, cell-based. As to conditions: MOLM-13, 96 h. The gist of the method: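 Leukemia cells, used within 3 months of thaw, were seeded at 10 000 cells/well and exposed to serially diluted compound in culture medium for 4 days. WST-8 reagent was added at 10% (v/v) final for 1−3 h, and absorbance was read at 450 nm. Readings were normalized to DMSO-treated cells, and the IC50 was fitted by nonlinear regression.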

Data set [4] is described as follows: Plasma concentration in SCID mouse xenografted with human MDA-MB-231 cells at 50 mg/kg administered via oral gavage measured after 1 hr. In kind it is ADME, organism-based. The method, boiled down: (§1)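 Limited PK in SCID mice bearing MDA-MB-231 tumors, 50 mg/kg given by oral gavage. Plasma and tumor tissue drug levels measured at two time points per compound. Values are the mean of two mice/tumors per time point.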
(In general: A xenograft is tissue or cells of one species grown in another, often human tumour cells in immunodeficient mice.)

A short description of data set [5]: Plasma concentration in SCID mouse xenografted with human MDA-MB-231 cells at 50 mg/kg administered via oral gavage measured after 6 hrs. In kind it is ADME, organism-based. The method, boiled down:
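SCID mice carrying MDA-MB-231 tumors dosed orally at 50 mg/kg. Plasma drug level determined by LC-MS/MS (positive-ion MRM, C18 column, formic acid/acetonitrile gradient). Value is the mean from two mice per time point.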

The nature of data set [6]: Drug uptake in tumor of SCID mouse xenografted with human MDA-MB-231 cells at 50 mg/kg administered via oral gavage measured after 6 hrs. In kind it is ADME, organism-based, Neoplasm. As to conditions: read-out: Drug uptake. The method, boiled down:
as §1

The nature of data set [7]: Drug uptake in tumor of SCID mouse xenografted with human MDA-MB-231 cells at 50 mg/kg administered via oral gavage measured after 1 hr. Particulars: read-out: Drug uptake. In kind it is ADME, organism-based, Neoplasm. The method, boiled down: as §1
The nature of data set [8]: Drug uptake in tumor of SCID mouse xenografted with human MDA-MB-231 cells at 50 mg/kg administered via oral gavage measured after 0.5 hrs. In kind it is ADME, organism-based, Neoplasm. Particulars: read-out: Drug uptake. The method, boiled down: as §1
A short description of data set [9]: Plasma concentration in SCID mouse xenografted with human MDA-MB-231 cells at 50 mg/kg administered via oral gavage measured after 0.5 hrs. In kind it is ADME, organism-based. The gist of the method: as §1
The test system of data set [10] is RS4-11. In words: Antitumor activity against human RS4:11 cells xenografted in SCID mouse assessed as tumor growth inhibition at 50 mg/kg administered via oral gavage measured on day 35. Particulars: RS4-11, po, 840 h, read-out: TGI. In kind it is functional. The gist of the method: (§2)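 Each SCID mouse received a single dorsal subcutaneous tumor of 5 × 10⁶ RS4;11 or MDA-MB-231 cells in 50% Matrigel. At about 100 mm3, mice were randomised to treatment or vehicle control groups. Dosing was by oral gavage at the stated schedules. Tumor volume was L × W²/2, and body weight was tracked. TGI versus vehicle at end of treatment was tested by unpaired two-tailed t-test.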

Data set [11] deals with MDA-MB-231. The data set can be described thus: Antitumor activity against human MDA-MB-231 cells xenografted in SCID mouse assessed as tumor growth inhibition at 50 mg/kg administered via oral gavage measured on day 44. In kind it is functional. Particulars: MDA-MB-231, po, 1056 h, read-out: TGI. The gist of the method: as §2

Broadly, the IC50 is the point on the concentration scale where inhibition reaches its midpoint. The Ki is a dissociation constant, usually derived from enzyme kinetics or from competition with a known ligand. For `COc1cc2c(cc1-c1c(C)noc1C)[nH]c1nc(C)nc(Nc3cc(C)nn3C)c12`, the IC50 turned out to be 9.4 nM in [1], 55.1 nM in [2] and 10.3 nM in [3]. The inhibitory constant (Ki) in data set [1] amounted to 0.8 nM.
For `COc1cc2c(cc1-c1c(C)noc1C)[nH]c1nc(C)nc(Nc3cc(C4CCC4)nn3C)c12` the same measures were 12.8 nM, 63.2 nM, 26.6 nM and 2 nM.
Turning to `COc1cc2c(cc1-c1c(C)noc1C)[nH]c1nc(C)nc(Nc3cc(C)nn3C3CCCC3)c12`, the IC50 was determined as 4 nM in data set [1], 25 nM in data set [2] and 17.7 nM in [3]. Moreover, the Ki in data set [1] was less than 1 nM.
In the case of `COc1cc2c(cc1-c1c(C)noc1C)[nH]c1nc(C)nc(Nc3cc(C)nn3C(C)C)c12`, the Ki in [1] was found to be 0.5 nM. Besides, the values for the IC50 in data set [2] and in data set [3] were 29.6 nM and 5 nM, respectively.
As to `COc1cc2c(cc1-c1c(C)noc1C)[nH]c1nc(C)nc(Nc3c4c(nn3C)CCCC4)c12`, the concentration at 1 h is 2980 ng/mL in data set [4] and 466 ng/g in data set [7]. Besides, the IC50 in [1] came to 4.9 nM; in data set [2] it was 17.5 nM; in [3] it was 11.3 nM. Also, in data set [1], the Ki is less than 1 nM. For the same compound, the concentration at 6 h in data set [5] stood at 1150 ng/mL; in data set [6], 132 ng/g.
With `COc1cc2c(cc1-c1c(C)noc1C)[nH]c1nc(C)nc(Nc3c4c(nn3C)CCC4)c12`, the concentration at 1 h amounted to 4880 ng/mL in [4] and 1510 ng/g in [7]. Further, the figures for the IC50 in [1], in data set [2] and in data set [3] were 5.5 nM, 67 nM and 5 nM, respectively. Moreover, the Ki in [1] is less than 1 nM. The figures for the concentration at 6 h in [5] and in [6] were 1580 ng/mL and 600 ng/g, respectively.
`COc1cc2c(cc1-c1c(C)noc1C)[nH]c1nc(C)nc(Nc3cc(C)nn3C(C)(C)C)c12`: the IC50 in data set [1] is 4.4 nM; in [2], 13.9 nM; in data set [3] it was 10.6 nM. Moreover, the inhibition constant (Ki) in [1] is less than 1 nM. The values for the concentration at 6 h in data set [5] and in data set [6] were 127 ng/mL and 621 ng/g, respectively. Also, the concentration at 0.5 h in data set [8] is 5230 ng/g; in [9], 3680 ng/mL.
As for `COc1cc2c(cc1-c1c(C)noc1C)[nH]c1nc(C)nc(Nc3nn(C)c4ccncc34)c12`, in [1], the IC50 stood at 228 nM and the inhibition constant (Ki) came to 77.9 nM.
Turning to `COc1cc2c(cc1-c1c(C)noc1C)[nH]c1nc(C)nc(Nc3cc(C(F)(F)F)nn3C)c12`, the IC50 in data set [1] was determined as 15.8 nM; in [2], 156 nM; in data set [3] it was 56 nM. Moreover, the Ki in data set [1] was determined as 3.1 nM.
With `COc1cc2c(cc1-c1c(C)noc1C)[nH]c1nc(C)nc(Nc3nn(C)c4ncccc34)c12`, in data set [1], the IC50 is 20.8 nM and the inhibitory constant (Ki) turned out to be 4.9 nM.
For `COc1cc2c(cc1-c1c(C)noc1C)[nH]c1nc(C)nc(Nc3nn(C)c4cc(F)ccc34)c12` the same measures were 87.6 nM and 28.4 nM.
With `COc1cc2c(cc1-c1c(C)noc1C)[nH]c1nc(C)nc(Nc3cc(C)nn3C3CCC3)c12`, the values for the IC50 in data set [1], in data set [2] and in [3] were 14.3 nM, 26 nM and 38.8 nM, respectively. Moreover, the Ki in data set [1] was 2.6 nM.
As to `COc1cc2c(cc1-c1c(C)noc1C)[nH]c1nc(C)nc(Nc3nn(CCO)c4ccccc34)c12`, in data set [1], the IC50 was found to be 9.8 nM and the Ki was 1 nM.
For `COc1cc2c(cc1-c1c(C)noc1C)[nH]c1nc(C)nc(Nc3cc(C(C)C)nn3C)c12`, the concentration at 1 h in data set [4] came out at 6240 ng/mL; in data set [7] it was 736 ng/g. In addition, in data set [1], the Ki is less than 1 nM. For the same compound, the concentration at 6 h came to 1870 ng/mL in [5] and 166 ng/g in data set [6]. Also, the IC50 is 26 nM in data set [2] and 11.7 nM in [3].
As for `CCn1nc(C)cc1Nc1nc(C)nc2[nH]c3cc(-c4c(C)noc4C)c(OC)cc3c12`, the IC50 in data set [1] was determined as 16.8 nM; in [2] it was 26.3 nM; in data set [3], 15.4 nM. Besides, the Ki in data set [1] was 3.4 nM.
For the compound `COc1ccc2c(Nc3nc(C)nc4[nH]c5cc(-c6c(C)noc6C)c(OC)cc5c34)nn(C)c2c1`, in [1], the IC50 was 196 nM and the inhibitory constant (Ki) was 66.5 nM.
Take `COc1cc2c(cc1-c1c(C)noc1C)[nH]c1nc(C)nc(Nc3nn(C)c4ccccc34)c12`: in data set [1], the IC50 stood at 9.1 nM and the inhibition constant Ki came to 0.7 nM.
`COc1cc2c(cc1-c1c(C)noc1C)[nH]c1nc(C)nc(Nc3n[nH]c4ccccc34)c12`: in [1], the half-inhibitory concentration (IC50) was 11.8 nM and the Ki worked out at 1.7 nM.
Regarding `COc1cc2c(cc1-c1c(C)noc1C)[nH]c1nc(C)nc(Nc3nn(C)c4c3CCCC4)c12`, in data set [1], the Ki was less than 1 nM. For the same compound, the IC50 came out at 58.3 nM in data set [2] and 41.9 nM in data set [3].
`COc1cc2c(cc1-c1c(C)noc1C)[nH]c1nc(C)nc(Nc3cc(C)n(C)n3)c12`: the IC50 in [1] worked out at 24.9 nM; in data set [2], 81.1 nM; in [3] it was 30.7 nM. Moreover, the inhibitory constant (Ki) in data set [1] was determined as 6.3 nM.
For `COc1cc2c(cc1-c1c(C)noc1C)[nH]c1nc(C)nc(Nc3nn(C)c4ccc(F)cc34)c12`, the inhibition constant (Ki) in data set [1] amounted to 16.7 nM.
Consider `COc1cc2c(cc1-c1c(C)noc1C)[nH]c1nc(C)nc(Nc3cc(C(C)(C)C)nn3C)c12`, for which the concentration at 1 h in data set [4] turned out to be 923 ng/mL; in data set [7], 305 ng/g. Moreover, the IC50 in data set [1] amounted to 10.5 nM; in data set [2] it was 23.5 nM; in data set [3], 23 nM. For the same compound, in data set [1], the Ki stood at 1.2 nM. The concentration at 6 h in data set [5] came to 458 ng/mL; in data set [6], 268 ng/g.
For the compound `COc1cc2c(cc1-c1c(C)noc1C)[nH]c1nc(C)nc(Nc3c(C)c(C4CC4)nn3C)c12`, the IC50 in data set [1] came out at 51.7 nM; in data set [2], 319 nM; in data set [3], 201 nM. Further, the Ki in [1] was 15.8 nM.
With `COc1cc2c(cc1-c1c(C)noc1C)[nH]c1nc(C)nc(Nc3nn(C)c4cccc(F)c34)c12`, in [1], the Ki was 21.5 nM.
For the compound `COc1cc2c(cc1-c1c(C)noc1C)[nH]c1nc(C)nc(Nc3nn(C)c4cccnc34)c12`, in data set [1], the IC50 is 229 nM and the inhibitory constant (Ki) turned out to be 78 nM.
Turning to `COc1cc2c(cc1-c1c(C)noc1C)[nH]c1nc(C)nc(Nc3cc(C(C)(C)C(F)(F)F)nn3C)c12`, the IC50 stood at 13.8 nM in [1], 164 nM in data set [2] and 75 nM in data set [3]. Moreover, in data set [1], the Ki came out at 2.4 nM.
Take `Cc1sc2c(c1C)C(c1ccc(Cl)cc1)=N[C@@H](CC(=O)Nc1ccc(O)cc1)c1nnc(C)n1-2` [BIRABRESIB]: the inhibition in vivo at 50 mg/kg in data set [10] amounted to 33%; in data set [11], 21%.
As to `COc1cc2c(cc1-c1c(C)noc1C)[nH]c1nc(C)nc(Nc3nn(C)c4c(F)cccc34)c12`, in data set [1], the IC50 was determined as 95.2 nM and the Ki came out at 31 nM.
